From ChEMBL document CHEMBL4414568, “Development of Novel Irreversible Pyruvate Kinase M2 Inhibitors” (J Med Chem, 2019)
Calls of active or inactive are those of the source. The calls are words filed in the database; no cut-off is given here.

How the values were obtained:
NCI-H1975 = assay: Antiproliferative activity against human NCI-H1975 cells harboring EGFR mutant assessed as reduction in cell viability incubated for 24 hrs by MTT assay; assay type: functional, cell-based; conditions: NCI-H1975, 24 h
Procedure, shortened: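 Cells seeded at 3,500 per well in 10% FBS and left overnight, then exposed to test agent or vehicle in 5% FBS for 24 h. MTT added for 1 h, then medium swapped for DMSO and absorbance read at 560 nm. Viability given as percent of vehicle-treated control. Run in triplicate.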

Pyruvate kinase PKM [1] = target: T1, Pyruvate kinase PKM (Homo sapiens, UniProt P14618); assay: Inhibition of N-(4-(3-(3-(Methylamino)-3-oxopropyl)-5-(4'-(prop-2-yn-1-yloxy)-[1,1'-biphenyl]-4-yl)-1H-pyrazol-1-yl)phenyl)propiolamide binding to PKM2 in human PC9 cells at 1 uM preincubated for 1 hr followed by probe addition and measured after 1 hr by Western blot analysis; assay type: cell-based
Procedure, shortened: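 PC-9 cells pretreated with 1 µM compound or DMSO for 1 h, then alkyne probe added at 0.5, 1 or 2 µM for 1 h at 37 °C. Lysates put through Cu-catalysed click with biotin-azide, streptavidin beads 16 h at 4 °C, washes with 0.5% SDS/PBS, 10% SDS-PAGE and PKM2 Western blot.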

Pyruvate kinase PKM [2] = target: T1, Pyruvate kinase PKM; assay: Inhibition of PKM2 in human PC9 cells assessed as increase in oxygen consumption rate at 0.25 to 1 uM preincubated for 4 hrs followed by glucose/oligomycin/2-DG addition and measured after 1 hr by seahorse XFe96 analyser based assay; assay type: cell-based
Procedure, shortened: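 PC-9 cells, 5 × 10^4 per well, seeded 24 h ahead, then treated with DMSO or compound at 0.25, 0.5 or 1 µM for 4 h at 37 °C. Cells held 1 h without CO2 in glycolysis medium. Seahorse glycolysis stress test with serial injections of 10 mM glucose, oligomycin and 50 mM 2-DG; ECAR and OCR recorded together. Six wells per point.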

Pyruvate kinase PKM [3] = target: T1, Pyruvate kinase PKM; assay: Inhibition of recombinant human PKM2 expressed in Escherichia coli at 0.125 to 0.5 uM using PEP as substrate incubated for 20 mins by OxiRed probe-based colorimetric assay relative to control
Procedure, shortened: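 Recombinant PKM1 or PKM2 incubated with compound at room temperature for 20 min. Remaining activity measured by the same colorimetric kit: PEP + […], PK then pyruvate oxidase, H2O2 read-out. n = 3.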

[4] = target: T2, ATP-citrate synthase (Homo sapiens) (UniProt P53396); assay: Binding affinity to ACYL in human PC9 cells incubated for 1 hr by ABPP-SILAC assay; assay type: cell-based
T2 sequence (whole entry): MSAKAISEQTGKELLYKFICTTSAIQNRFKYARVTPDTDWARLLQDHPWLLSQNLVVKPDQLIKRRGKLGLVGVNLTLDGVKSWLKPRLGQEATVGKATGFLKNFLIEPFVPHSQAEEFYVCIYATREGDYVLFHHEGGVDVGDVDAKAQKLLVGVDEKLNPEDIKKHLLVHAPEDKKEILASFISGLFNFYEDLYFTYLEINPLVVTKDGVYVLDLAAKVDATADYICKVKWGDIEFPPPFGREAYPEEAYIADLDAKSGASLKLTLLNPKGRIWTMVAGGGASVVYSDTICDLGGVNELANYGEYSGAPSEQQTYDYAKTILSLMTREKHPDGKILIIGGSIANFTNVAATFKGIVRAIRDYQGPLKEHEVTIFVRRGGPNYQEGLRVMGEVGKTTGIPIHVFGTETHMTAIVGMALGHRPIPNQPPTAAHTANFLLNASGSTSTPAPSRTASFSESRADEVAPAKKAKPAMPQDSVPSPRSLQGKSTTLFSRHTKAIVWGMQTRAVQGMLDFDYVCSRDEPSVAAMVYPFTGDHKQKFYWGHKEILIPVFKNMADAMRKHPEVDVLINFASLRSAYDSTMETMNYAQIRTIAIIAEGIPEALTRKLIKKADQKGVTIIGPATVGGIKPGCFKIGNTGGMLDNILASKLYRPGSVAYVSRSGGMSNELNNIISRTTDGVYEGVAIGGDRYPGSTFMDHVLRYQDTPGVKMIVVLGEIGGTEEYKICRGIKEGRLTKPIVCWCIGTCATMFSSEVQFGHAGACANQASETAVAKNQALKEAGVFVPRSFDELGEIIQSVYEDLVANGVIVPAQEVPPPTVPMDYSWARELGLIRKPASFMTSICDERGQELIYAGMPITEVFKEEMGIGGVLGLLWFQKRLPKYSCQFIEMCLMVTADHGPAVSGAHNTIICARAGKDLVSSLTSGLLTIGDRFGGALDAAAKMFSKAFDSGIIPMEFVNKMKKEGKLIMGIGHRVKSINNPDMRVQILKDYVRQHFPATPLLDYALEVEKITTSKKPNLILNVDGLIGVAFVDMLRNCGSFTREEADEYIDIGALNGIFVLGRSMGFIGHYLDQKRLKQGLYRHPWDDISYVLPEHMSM
Procedure, shortened: (§1)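 PC-9 cells passaged at least six times in SILAC DMEM with 10% dialyzed FBS plus 100 µg/mL light or 13C/15N-labeled Arg/Lys. Heavy cells got ABPP probe (1 µM) and light cells DMSO, 1 h at 37 °C. Cells mixed 1:1, sonicated, spun at 100,000g, protein normalized to 1 mg/mL. Click biotin-azide, streptavidin bead pulldown 16 h at 4 °C, SDS-PAGE, on-bead trypsin digestion, LC-MS/MS.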

Mus musculus = assay: In vivo inhibition of PKM2 in human PC9 cells xenografted in athymic nude mouse assessed as reduction in beta-catenin expression at 10 mg/kg, ip administered once daily for 25 days measured post-last dose by Western blot analysis; assay type: functional, organism-based
Procedure, shortened: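 Tumors from PC-9 xenograft nude mice given 10 mg/kg i.p. daily or vehicle for 25 days (n = 8 per group) were lysed for Western blots of PKM2, EGFR, Stat3 and β-catenin. Bands quantified by ImageJ and normalized to GAPDH.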

[5] = target: T3, Malate dehydrogenase, mitochondrial (Homo sapiens) (UniProt P40926); assay: Binding affinity to MDHM in human PC9 cells incubated for 1 hr by ABPP-SILAC assay; assay type: cell-based; procedure, shortened: as §1
T3 sequence (whole entry): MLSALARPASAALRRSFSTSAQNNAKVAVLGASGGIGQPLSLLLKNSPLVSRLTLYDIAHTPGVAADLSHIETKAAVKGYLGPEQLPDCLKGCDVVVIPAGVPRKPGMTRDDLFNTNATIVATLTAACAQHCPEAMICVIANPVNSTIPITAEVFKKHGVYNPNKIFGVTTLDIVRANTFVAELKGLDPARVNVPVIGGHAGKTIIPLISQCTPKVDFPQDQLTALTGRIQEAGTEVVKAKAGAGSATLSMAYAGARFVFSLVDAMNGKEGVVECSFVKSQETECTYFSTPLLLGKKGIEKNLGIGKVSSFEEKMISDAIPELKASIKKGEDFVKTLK

PC-9 = assay: Antitumor activity against human PC9 cells xenografted in athymic nude mouse assessed as reduction in tumor growth at 10 mg/kg, ip administered once daily for 25 days measured post-last dose by caliper method; assay type: functional, organism-based
Procedure, shortened: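 Female nude mice, 6 weeks old, given s.c. 1 × 10^6 PC-9 cells in Matrigel (1:1). From day 7, once-daily i.p. vehicle or 10 mg/kg compound in sterile water with 0.5% methylcellulose and 0.1% Tween-80, n = 8 per group, for 25 days. Tumor volume and body weight followed, tumors weighed at end.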

T1 sequence (P14618 2-531 limits assumed): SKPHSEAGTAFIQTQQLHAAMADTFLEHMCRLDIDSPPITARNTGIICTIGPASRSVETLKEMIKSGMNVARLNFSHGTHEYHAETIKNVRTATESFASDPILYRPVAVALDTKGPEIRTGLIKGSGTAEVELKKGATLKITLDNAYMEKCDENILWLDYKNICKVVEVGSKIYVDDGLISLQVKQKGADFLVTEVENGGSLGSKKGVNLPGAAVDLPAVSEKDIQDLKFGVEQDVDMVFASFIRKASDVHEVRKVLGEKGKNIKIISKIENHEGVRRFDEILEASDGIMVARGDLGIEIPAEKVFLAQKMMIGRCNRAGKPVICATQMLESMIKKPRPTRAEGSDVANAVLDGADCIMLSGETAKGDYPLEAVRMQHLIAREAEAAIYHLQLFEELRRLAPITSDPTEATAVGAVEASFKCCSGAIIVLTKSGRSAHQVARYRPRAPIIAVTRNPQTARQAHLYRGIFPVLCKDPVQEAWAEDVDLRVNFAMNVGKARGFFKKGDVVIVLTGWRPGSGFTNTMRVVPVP

IC50 (NCI-H1975): 1000 nM
inhibition (Pyruvate kinase PKM [1]): Active
inhibition (Pyruvate kinase PKM [2]): Active
inhibition (Pyruvate kinase PKM [3]): 30%
Activity [4]: Active
Activity [5]: Active
SMILES: C#CC(=O)Nc1ccc(-n2nc(CCC(=O)NC)cc2-c2ccc(-c3ccc(C(F)(F)F)cc3)cc2)cc1
inhibition (Mus musculus): Active
Activity (PC-9): Active
